The record followed here is ChEMBL document CHEMBL2424574, “Structure-activity relationships and pharmacophore model of a noncompetitive pyrazoline containing class of GluN2C/GluN2D selective antagonists” (J Med Chem, 2013).

Each structure is given as a SMILES string. pIC50: −log10 of the molar value.

In assay [1] the target is Glutamate receptor ionotropic, NMDA 2A (Rattus norvegicus, UniProt P35439+Q00959). Description: Negative allosteric modulation of recombinant rat GluN2A receptor expressed in Xenopus laevis oocytes by two-electrode voltage clamp method. The class given is cell-based, Oocyte. The essentials: (§1)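 Two-electrode voltage clamp of Xenopus oocytes expressing rat GluN1 with GluN2A, 2B, 2C or 2D. Holding potential −40 mV in recording solution (mM: 90 NaCl, 1 KCl, 0.5 BaCl2, 0.005 EDTA, 10 HEPES, pH 7.4, 23 °C). Compounds diluted from 20 mM DMSO stocks to 0.05–0.1% final DMSO. IC50 from a Hill fit to the averaged composite concentration–response curve, 5–24 oocytes from 2–4 frogs.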
Background: In two-electrode clamp one electrode senses voltage and the other passes current.

Assay [2] concerns the target Glutamate receptor ionotropic, NMDA 2D (Rattus norvegicus, UniProt P35439+Q62645). Description: Negative allosteric modulation of recombinant rat GluN2D receptor expressed in Xenopus laevis oocytes by two-electrode voltage clamp method. The class given is cell-based, Oocyte. The essentials:
as §1

For assay [3], the species on record is Rattus norvegicus. Description: Selectivity ratio of IC50 for recombinant rat GluN2A receptor to IC50 for recombinant rat GluN2D receptor. The essentials: (§2)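 Rat GluN1 co-expressed with GluN2A, GluN2B or GluN2D in Xenopus oocytes. Two-electrode voltage clamp at −40 mV in 90 NaCl, 1 KCl, 0.5 BaCl2, 0.005 EDTA, 10 HEPES (mM), pH 7.4, 23 °C; final DMSO 0.1–0.05%. IC50s came from Hill fits to averaged composite concentration-response curves (5–24 oocytes, 2–4 frogs). Ratio is GluN2A or GluN2B IC50 over GluN2D IC50.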

Assay [4] deals with Glutamate receptor ionotropic, NMDA 2B (Rattus norvegicus, UniProt P35439+Q00960). Description: Negative allosteric modulation of recombinant rat GluN2B receptor expressed in Xenopus laevis oocytes by two-electrode voltage clamp method. In kind it is cell-based, Oocyte. The gist of the method:
as §1

For assay [5], the species on record is Rattus norvegicus. Description: Selectivity ratio of IC50 for recombinant rat GluN2B receptor to IC50 for recombinant rat GluN2D receptor. The essentials: as §2
For assay [6], the target named is Glutamate receptor ionotropic, NMDA 2C (Rattus norvegicus, UniProt P35439+Q00961). Put plainly: Negative allosteric modulation of recombinant rat GluN2C receptor expressed in Xenopus laevis oocytes by two-electrode voltage clamp method. In kind it is cell-based, Oocyte. The gist of the method:
as §1

Glutamate receptor ionotropic, NMDA 2C, sequence (Q00961 whole entry, one chain of several): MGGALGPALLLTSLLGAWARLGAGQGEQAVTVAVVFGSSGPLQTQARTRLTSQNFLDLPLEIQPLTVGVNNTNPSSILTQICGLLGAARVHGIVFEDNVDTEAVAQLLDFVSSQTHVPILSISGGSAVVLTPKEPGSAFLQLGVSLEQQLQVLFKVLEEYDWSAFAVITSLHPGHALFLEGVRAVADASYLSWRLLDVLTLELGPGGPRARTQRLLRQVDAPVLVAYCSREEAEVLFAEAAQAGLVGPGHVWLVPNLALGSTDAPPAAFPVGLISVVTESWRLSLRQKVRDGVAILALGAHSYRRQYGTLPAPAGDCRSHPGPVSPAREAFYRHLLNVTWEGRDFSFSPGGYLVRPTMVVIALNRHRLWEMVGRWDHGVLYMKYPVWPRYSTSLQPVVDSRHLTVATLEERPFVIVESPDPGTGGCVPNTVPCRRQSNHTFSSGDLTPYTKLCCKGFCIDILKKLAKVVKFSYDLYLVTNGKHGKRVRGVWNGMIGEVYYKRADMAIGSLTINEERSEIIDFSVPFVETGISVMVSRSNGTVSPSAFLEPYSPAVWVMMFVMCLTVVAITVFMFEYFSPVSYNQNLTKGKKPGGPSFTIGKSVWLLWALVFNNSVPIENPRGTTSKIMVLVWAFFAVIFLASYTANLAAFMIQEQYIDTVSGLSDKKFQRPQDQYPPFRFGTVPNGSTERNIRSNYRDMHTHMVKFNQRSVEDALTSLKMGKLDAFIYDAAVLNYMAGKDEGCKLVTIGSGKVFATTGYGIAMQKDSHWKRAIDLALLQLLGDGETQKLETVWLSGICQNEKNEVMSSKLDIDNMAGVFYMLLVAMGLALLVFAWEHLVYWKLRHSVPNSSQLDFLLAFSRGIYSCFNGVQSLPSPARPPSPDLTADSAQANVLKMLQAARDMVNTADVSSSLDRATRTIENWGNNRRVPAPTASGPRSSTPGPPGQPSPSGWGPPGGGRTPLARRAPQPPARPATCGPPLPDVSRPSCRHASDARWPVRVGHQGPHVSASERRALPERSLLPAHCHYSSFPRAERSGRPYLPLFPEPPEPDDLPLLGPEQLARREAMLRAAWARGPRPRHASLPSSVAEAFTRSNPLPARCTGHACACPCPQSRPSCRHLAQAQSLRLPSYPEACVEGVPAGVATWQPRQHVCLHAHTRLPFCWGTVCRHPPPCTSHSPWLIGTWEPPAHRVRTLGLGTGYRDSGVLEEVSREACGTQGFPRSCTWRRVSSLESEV
Glutamate receptor ionotropic, NMDA 2D, sequence (Q62645 whole entry, one chain of several): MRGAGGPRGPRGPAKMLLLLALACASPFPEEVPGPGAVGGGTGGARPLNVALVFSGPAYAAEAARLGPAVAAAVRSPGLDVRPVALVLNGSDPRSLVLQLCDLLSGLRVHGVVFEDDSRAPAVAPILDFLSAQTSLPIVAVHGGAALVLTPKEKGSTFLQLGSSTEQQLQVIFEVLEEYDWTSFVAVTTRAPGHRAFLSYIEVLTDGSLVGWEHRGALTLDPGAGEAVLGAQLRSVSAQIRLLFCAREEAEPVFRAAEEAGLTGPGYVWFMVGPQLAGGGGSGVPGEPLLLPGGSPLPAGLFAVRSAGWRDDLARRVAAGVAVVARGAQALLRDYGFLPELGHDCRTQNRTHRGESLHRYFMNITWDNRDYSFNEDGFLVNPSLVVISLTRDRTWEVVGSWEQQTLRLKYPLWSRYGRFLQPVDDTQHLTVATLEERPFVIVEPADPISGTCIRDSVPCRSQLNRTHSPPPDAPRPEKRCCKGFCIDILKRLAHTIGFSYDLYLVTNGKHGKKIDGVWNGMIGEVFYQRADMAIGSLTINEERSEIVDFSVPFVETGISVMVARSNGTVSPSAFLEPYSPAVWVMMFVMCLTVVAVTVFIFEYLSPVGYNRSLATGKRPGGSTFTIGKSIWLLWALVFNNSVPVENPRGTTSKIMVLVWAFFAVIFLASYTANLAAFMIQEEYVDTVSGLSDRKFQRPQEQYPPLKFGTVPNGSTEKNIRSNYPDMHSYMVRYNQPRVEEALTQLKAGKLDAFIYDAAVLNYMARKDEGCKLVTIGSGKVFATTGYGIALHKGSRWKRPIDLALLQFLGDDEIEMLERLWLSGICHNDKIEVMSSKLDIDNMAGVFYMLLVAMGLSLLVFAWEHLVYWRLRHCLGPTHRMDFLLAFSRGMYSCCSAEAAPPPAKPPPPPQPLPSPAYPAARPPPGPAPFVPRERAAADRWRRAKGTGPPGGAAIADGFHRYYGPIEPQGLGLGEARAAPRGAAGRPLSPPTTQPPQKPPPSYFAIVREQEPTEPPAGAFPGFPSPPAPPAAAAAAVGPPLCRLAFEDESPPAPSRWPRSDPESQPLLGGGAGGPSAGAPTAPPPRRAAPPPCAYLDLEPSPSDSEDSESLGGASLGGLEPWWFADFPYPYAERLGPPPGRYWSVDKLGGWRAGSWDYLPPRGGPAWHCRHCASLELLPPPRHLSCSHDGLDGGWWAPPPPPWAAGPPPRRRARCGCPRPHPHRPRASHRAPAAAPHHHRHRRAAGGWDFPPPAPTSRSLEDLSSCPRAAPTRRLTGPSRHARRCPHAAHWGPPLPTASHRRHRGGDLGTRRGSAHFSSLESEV
Glutamate receptor ionotropic, NMDA 2B, sequence (Q00960 whole entry, one chain of several): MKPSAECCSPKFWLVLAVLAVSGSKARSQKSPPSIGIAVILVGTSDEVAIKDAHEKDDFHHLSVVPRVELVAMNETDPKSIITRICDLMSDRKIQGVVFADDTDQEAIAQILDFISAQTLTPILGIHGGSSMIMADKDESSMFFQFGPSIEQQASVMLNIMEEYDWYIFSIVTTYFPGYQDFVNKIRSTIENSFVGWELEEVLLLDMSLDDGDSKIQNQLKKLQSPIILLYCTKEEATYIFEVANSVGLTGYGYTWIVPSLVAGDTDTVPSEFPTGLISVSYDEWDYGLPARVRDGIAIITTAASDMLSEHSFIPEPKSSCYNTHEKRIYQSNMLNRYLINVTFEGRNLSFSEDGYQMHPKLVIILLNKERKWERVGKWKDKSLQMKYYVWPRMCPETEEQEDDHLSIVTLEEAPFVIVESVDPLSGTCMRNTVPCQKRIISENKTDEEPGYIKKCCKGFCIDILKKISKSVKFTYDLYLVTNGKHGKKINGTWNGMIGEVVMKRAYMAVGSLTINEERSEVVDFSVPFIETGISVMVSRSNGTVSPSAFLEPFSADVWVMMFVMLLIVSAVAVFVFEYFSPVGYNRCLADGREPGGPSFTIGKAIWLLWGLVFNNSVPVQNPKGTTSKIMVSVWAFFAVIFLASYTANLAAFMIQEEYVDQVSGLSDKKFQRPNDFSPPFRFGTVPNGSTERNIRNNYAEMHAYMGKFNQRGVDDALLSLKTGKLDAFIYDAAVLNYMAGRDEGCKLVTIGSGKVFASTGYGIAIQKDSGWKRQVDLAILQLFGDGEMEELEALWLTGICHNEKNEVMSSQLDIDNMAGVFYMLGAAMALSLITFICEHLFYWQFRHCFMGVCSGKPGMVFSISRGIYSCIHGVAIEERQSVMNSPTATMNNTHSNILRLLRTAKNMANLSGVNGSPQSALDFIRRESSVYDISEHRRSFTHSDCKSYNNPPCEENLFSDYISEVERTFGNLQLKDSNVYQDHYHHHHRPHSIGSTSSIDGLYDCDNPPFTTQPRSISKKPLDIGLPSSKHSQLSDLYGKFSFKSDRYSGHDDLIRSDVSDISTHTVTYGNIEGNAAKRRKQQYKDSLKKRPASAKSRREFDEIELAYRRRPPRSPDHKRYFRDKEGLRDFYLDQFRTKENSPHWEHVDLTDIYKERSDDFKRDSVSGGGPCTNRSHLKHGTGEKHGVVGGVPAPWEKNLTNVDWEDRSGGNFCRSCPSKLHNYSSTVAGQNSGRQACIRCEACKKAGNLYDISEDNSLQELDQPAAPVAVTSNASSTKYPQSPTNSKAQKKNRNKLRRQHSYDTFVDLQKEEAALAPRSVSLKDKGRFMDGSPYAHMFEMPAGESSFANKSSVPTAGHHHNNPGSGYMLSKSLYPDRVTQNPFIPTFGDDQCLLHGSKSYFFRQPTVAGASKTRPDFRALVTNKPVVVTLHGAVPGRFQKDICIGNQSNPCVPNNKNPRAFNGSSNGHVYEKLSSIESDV

Take `O=C(O)/C=C\C(=O)N1N=C(c2c(-c3ccccc3)c3cc(Cl)ccc3[nH]c2=O)CC1c1ccc(Br)cc1` (stereo not given): the pIC50 (commonly the IC50 on a negative log10 scale, so that one unit is a factor of ten) is 4.13 in assay [1], 5.30 in assay [2], 4.43 in assay [4] and 5.05 in assay [6]. The results for the Ratio IC50 in assay [3] and in assay [5] were 15 and 7, respectively.

Take `O=C(O)CCC(=O)N1N=C(c2c(-c3ccc(Cl)c(F)c3)c3ccccc3[nH]c2=O)CC1c1ccc(Cl)cc1` (stereo not given): the pIC50 was 4.92 in assay [1], 6.28 in assay [2], 4.55 in assay [4] and 6.04 in assay [6]. The Ratio IC50 worked out at 23 in assay [3] and 53 in assay [5].

As to `O=C(O)CCC(=O)N1N=C(c2c(-c3cccc(C(F)(F)F)c3)c3ccccc3[nH]c2=O)CC1c1ccc(Cl)cc1` (stereo not given), the pIC50 was 4.55 in assay [1], 5.59 in assay [2], 4.33 in assay [4] and 5.47 in assay [6]. Further, the Ratio IC50 in assay [3] was 11; in assay [5], 18.

For `O=C(O)CCC(=O)N1N=C(c2c(-c3ccc(Cl)cc3)c3ccccc3[nH]c2=O)CC1c1ccc(Br)cc1` (stereo not given), the pIC50 is 4.72 in assay [1], 6.29 in assay [2], 4.47 in assay [4] and 6.02 in assay [6]. Also, the figures for the Ratio IC50 in assay [3] and in assay [5] were 37 and 67, respectively.

Regarding `O=C(O)/C=C\C(=O)N1N=C(c2c(-c3ccc(Br)cc3)c3ccccc3[nH]c2=O)CC1c1ccc(Cl)cc1` (stereo not given), the pIC50 in assay [1] was 4.92; in assay [2], 6.24; in assay [4], 4.77; in assay [6], 6.00. In addition, the Ratio IC50 in assay [3] amounted to 21; in assay [5], 30.

With `COc1ccc(C2CC(c3c(-c4ccccc4)c4cc(Cl)ccc4[nH]c3=O)=NN2C(=O)CCC(=O)O)cc1` (stereo not given), the pIC50 in assay [1] is 3.71; in assay [2], 4.68; in assay [4], 3.73; in assay [6], 4.55.

As for `COc1cccc(-c2c(C3=NN(C(=O)CCC(=O)O)C(c4ccc(Cl)cc4)C3)c(=O)[nH]c3ccccc23)c1` (stereo not given), the pIC50 is 3.96 in assay [1], 5.35 in assay [2], 3.82 in assay [4] and 5.11 in assay [6]. For the same molecule, the Ratio IC50 in assay [3] was 24; in assay [5], 34.

Turning to `O=C(O)CCC(=O)N1N=C(c2c(-c3ccc(Cl)cc3)c3ccccc3[nH]c2=O)C[C@@H]1c1ccc(Cl)cc1`, the negative-log IC50 (pIC50) in assay [1] is 4.35; in assay [2], 5.72; in assay [4], 4.28; in assay [6] it was 5.68. Further, the Ratio IC50 in assay [3] turned out to be 23; in assay [5], 49.

Consider `O=C(O)CCC(=O)N1N=C(c2c(-c3ccccc3)c3cc(Cl)ccc3[nH]c2=O)CC1c1ccc([N+](=O)[O-])cc1` (stereo not given), for which the pIC50 is 4.04 in assay [1], 5.96 in assay [2], 4.35 in assay [4] and 6.05 in assay [6]. Moreover, the Ratio IC50 in assay [3] came out at 85; in assay [5] it was 42.

As for `O=C(O)CCC(=O)N1N=C(c2c(-c3cc(F)cc(F)c3)c3ccccc3[nH]c2=O)CC1c1ccc(Cl)cc1` (stereo not given), the pIC50 in assay [1] is 4.68; in assay [2] it was 6.09; in assay [4], 4.00; in assay [6] it was 5.96. Further, the results for the Ratio IC50 in assay [3] and in assay [5] were 26 and 123, respectively.

For the molecule `COc1ccc(-c2c(C3=NN(C(=O)CCC(=O)O)C(c4ccc(Cl)cc4)C3)c(=O)[nH]c3ccccc23)cc1` (stereo not given), the pIC50 in assay [1] is 4.21; in assay [2], 5.64; in assay [4] it was 4.12; in assay [6], 5.30. In addition, the Ratio IC50 in assay [3] amounted to 27; in assay [5] it was 33.

Turning to `O=C(O)CCCC(=O)N1N=C(c2c(-c3ccc(Br)cc3)c3ccccc3[nH]c2=O)CC1c1ccc(Cl)cc1` (stereo not given), the pIC50 in assay [1] is 5.00; in assay [2], 6.49; in assay [4], 4.54; in assay [6], 6.22. Moreover, the Ratio IC50 is 33 in assay [3] and 91 in assay [5].

`O=C(O)CCCC(=O)N1N=C(c2c(-c3ccccc3)c3cc(Cl)ccc3[nH]c2=O)CC1c1ccc([N+](=O)[O-])cc1` (stereo not given): the pIC50 was 3.96 in assay [1], 4.96 in assay [2], 4.04 in assay [4] and 5.00 in assay [6]. The Ratio IC50 was 10 in assay [3] and 8 in assay [5].

Take `Cc1cccc(-c2c(C3=NN(C(=O)CCC(=O)O)C(c4ccc(Cl)cc4)C3)c(=O)[nH]c3ccccc23)c1` (stereo not given): the pIC50 in assay [1] is 4.62; in assay [2], 5.72; in assay [4] it was 4.15; in assay [6], 5.40. Besides, the Ratio IC50 was 13 in assay [3] and 37 in assay [5].

With `O=C(O)CCC(=O)N1N=C(c2c(-c3ccc(F)c(F)c3)c3ccccc3[nH]c2=O)CC1c1ccc(Cl)cc1` (stereo not given), the pIC50 is 4.68 in assay [1], 6.18 in assay [2], 4.15 in assay [4] and 6.11 in assay [6]. The values for the Ratio IC50 in assay [3] and in assay [5] were 32 and 108, respectively.

`Cc1ccc(-c2c(C3=NN(C(=O)CCC(=O)O)C(c4ccc(Cl)cc4)C3)c(=O)[nH]c3ccccc23)cc1` (stereo not given): the pIC50 was 4.48 in assay [1], 5.85 in assay [2], 4.38 in assay [4] and 5.60 in assay [6]. Besides, the Ratio IC50 in assay [3] stood at 24; in assay [5] it was 30.

In the case of `O=C(O)CCC(=O)N1N=C(c2c(-c3ccc(Cl)c(Cl)c3)c3ccccc3[nH]c2=O)CC1c1ccc(Cl)cc1` (stereo not given), the pIC50 is 5.11 in assay [1], 6.04 in assay [2], 4.70 in assay [4] and 6.10 in assay [6]. Besides, the Ratio IC50 is 8 in assay [3] and 22 in assay [5].

On to `O=C(O)CCC(=O)N1N=C(c2c(-c3ccc(Cl)cc3)c3ccccc3[nH]c2=O)CC1c1ccccc1` (stereo not given), for which the negative-log IC50 (pIC50) was 4.31 in assay [1], 4.96 in assay [2], 3.84 in assay [4] and 4.89 in assay [6]. Besides, the Ratio IC50 in assay [3] is 4; in assay [5], 13.

`O=C(O)CCC(=O)N1N=C(c2c(-c3ccc(Br)cc3)c3ccccc3[nH]c2=O)CC1c1ccc(F)cc1` (stereo not given): the pIC50 in assay [1] was 4.47; in assay [2], 5.54; in assay [4], 4.12; in assay [6], 5.42. In addition, the Ratio IC50 is 12 in assay [3] and 26 in assay [5].

As for `COc1ccc(C2CC(c3c(O)nc4ccc(Cl)cc4c3-c3ccccc3)=NN2C(=O)CCC(=O)O)cc1` (stereo not given), the Ratio IC50 in assay [3] and in assay [5] was 9 in each case.

In the case of `O=C(O)CCC(=O)N1N=C(c2c(-c3ccccc3)c3cc(Cl)ccc3[nH]c2=O)CC1c1ccc(C(F)(F)F)cc1` (stereo not given), the results for the pIC50 in assay [1], in assay [4] and in assay [6] were 4.10, 4.27 and 5.30, respectively. The Ratio IC50 in assay [3] was determined as 20; in assay [5], 13.

`O=C(O)CCC(=O)N1N=C(c2c(-c3ccc(C(F)(F)F)cc3)c3ccccc3[nH]c2=O)CC1c1ccc(Cl)cc1` (stereo not given): the pIC50 in assay [1] was 4.54; in assay [2] it was 5.55; in assay [4], 4.41; in assay [6], 5.44. Besides, the Ratio IC50 turned out to be 10 in assay [3] and 14 in assay [5].

On to `O=C(O)CCC(=O)N1N=C(c2c(-c3ccccc3)c3cc(Cl)ccc3[nH]c2=O)CC1c1ccc(F)cc1` (stereo not given), for which the pIC50 in assay [1] is 3.89; in assay [2], 4.85; in assay [4], 4.06; in assay [6] it was 4.64. The values for the Ratio IC50 in assay [3] and in assay [5] were 9 and 6, respectively.

Regarding `O=C(O)CCC(=O)N1N=C(c2c(-c3ccc(Br)cc3)c3ccccc3[nH]c2=O)CC1c1ccc(Cl)cc1` (stereo not given), the pIC50 in assay [1] is 5.00; in assay [2], 6.54; in assay [4], 4.64; in assay [6], 6.25.

Take `O=C(O)CCC(=O)N1N=C(c2c(-c3ccc(Cl)cc3)c3ccccc3[nH]c2=O)C[C@H]1c1ccc(Cl)cc1`: the pIC50 was 4.89 in assay [1], 4.59 in assay [4] and 6.66 in assay [6]. The values for the Ratio IC50 in assay [3] and in assay [5] were 78 and 156, respectively.

Regarding `O=C(O)CCCN1N=C(c2c(-c3ccc(Cl)cc3)c3ccccc3[nH]c2=O)CC1c1ccc(Cl)cc1` (stereo not given), the pIC50 was 4.24 in assay [1] and 4.28 in assay [4]. Also, the Ratio IC50 was determined as 34 in assay [3] and 31 in assay [5].

In the case of `O=C(O)CCC(=O)N1N=C(c2c(-c3ccccc3)c3cc(Cl)ccc3[nH]c2=O)CC1c1ccccc1` (stereo not given), the values for the pIC50 in assay [2] and in assay [6] were 4.06 and 4.07, respectively.

`O=C(O)CCC(=O)N1N=C(c2c(-c3ccc(Br)cc3)c3ccccc3[nH]c2=O)CC1c1ccc(Br)cc1` (stereo not given): the pIC50 in assay [1] is 4.89; in assay [4], 4.64. For the same molecule, the Ratio IC50 in assay [3] was 33; in assay [5] it was 59.
